Assay outcomes (PubChem BioAssay)
Compounds with a hit are over-represented: about 1.8% of the library has one in this group of screens.
PREPL inhibitor: PREPL enzyme inhibitors, primary screen, biochemical, fluorescence polarization | Prolyl endopeptidase-like (Homo sapiens), Q4J6C6 | inhibition, % at 5.96 µM | AID 2751, 2010 | 0.68% of 320,000 active | recombinant PREPL, fluorescence polarization activity-based probe; in the data active means inhibition above about 43%;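 further: 0% = enzyme with DMSO and 100% = wells lacking enzyme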
Target sequence (Q4J6C6 whole entry, looked up): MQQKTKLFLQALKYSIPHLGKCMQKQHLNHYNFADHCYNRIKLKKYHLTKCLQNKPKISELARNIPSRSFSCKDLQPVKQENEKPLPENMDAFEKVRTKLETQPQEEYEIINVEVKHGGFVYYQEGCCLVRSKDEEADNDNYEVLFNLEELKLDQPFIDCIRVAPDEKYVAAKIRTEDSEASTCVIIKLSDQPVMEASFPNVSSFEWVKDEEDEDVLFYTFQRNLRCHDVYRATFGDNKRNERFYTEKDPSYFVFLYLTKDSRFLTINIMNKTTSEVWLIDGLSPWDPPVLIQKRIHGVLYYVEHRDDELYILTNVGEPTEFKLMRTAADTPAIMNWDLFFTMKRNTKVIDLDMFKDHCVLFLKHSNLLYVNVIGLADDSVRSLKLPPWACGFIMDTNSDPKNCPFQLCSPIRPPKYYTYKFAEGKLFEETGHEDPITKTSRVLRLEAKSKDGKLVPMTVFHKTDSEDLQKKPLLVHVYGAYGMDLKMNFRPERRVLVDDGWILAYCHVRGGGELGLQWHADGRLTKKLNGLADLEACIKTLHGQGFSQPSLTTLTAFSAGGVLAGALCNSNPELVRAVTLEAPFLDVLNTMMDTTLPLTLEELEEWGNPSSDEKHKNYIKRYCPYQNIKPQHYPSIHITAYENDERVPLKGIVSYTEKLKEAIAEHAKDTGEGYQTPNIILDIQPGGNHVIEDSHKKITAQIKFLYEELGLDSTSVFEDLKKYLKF
eLon inh: inhibitors of E. coli Lon protease, primary screen, biochemical, fluorescence polarization. inhibition, % at 7.94 µM. purified E. coli Lon protease. 0.42% of 360,000 active; in the data active means inhibition above about 13%, passing the limit was not always enough;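 further: 0% = enzyme with probe and DMSO and 100% = no enzyme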
MT1-MMP act inh: blockers of MT1-MMP proenzyme processing, primary screen, HT1080 RFP-PRO-GFP cells, GFP/RFP fluorescence; Matrix metalloproteinase-14 (Homo sapiens), P50281; GFP/RFP ratio fluorescence, overnight; percent of plate control window, DMSO zero; GFP/RFP ratio change, % at 20 µM; 0.061% of 360,000 active; AID 651647, 2012;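 active means GFP/RFP ratio change of at least 30% with cell ATP level not reduced by more than half and red fluorescence within 50% of control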
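Read-out: GFP/RFP fluorescence ratio; Test system: RFP-PRO-GFP reporter HT1080 cells; Compound dosing: single-point 20 µM compound, 1% DMSO; Times: overnight compound exposure at 37 °C.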
hiPSC survival: enhancers of single-cell hiPSC survival, primary screen, ATPlite luminescence | 0.044% of 360,000 active | AID 602274, 2012 | 100% = ROCK inhibitor wells, 0% = DMSO | survival enhancement, % at 20 µM; in the data active means survival enhancement above about 18%;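 further: cells exposed to compounds for 16 hours before the ATP read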
Tb MetRS inh: T. brucei MetRS inhibitors, primary screen, biochemical, luminescence. purified T. brucei MetRS, ATP depletion, Kinase-Glo luminescence. 0.4% of 360,000 active. methionyl-tRNA synthetase (Trypanosoma brucei brucei). AID 624268, 2012. inhibition, % at 11.9 µM;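 active means inhibition above a per-plate cutoff of the control wells' mean inhibition plus 3 SD, cut at about 5.5% in these data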;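 further: 0% = DMSO wells median and 100% = median of wells with control inhibitor compound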
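Dosing: 11.9 µM compound single dose, 0.9% DMSO; Assay system: purified T. brucei MetRS enzyme; Measured by: Kinase-Glo luciferase luminescence reporting remaining unconsumed ATP; Schedule: 15 min plus 2 h at 25 °C.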
SKN-1 block: suppressors of acrylamide-induced Pgst-4::GFP reporter in worms, primary screen, SKN-1 inhibitor project, whole organism, uHTS, GFP/RFP fluorescence ratio, strain VP596; C. elegans VP596 Pgst-4::GFP/RFP ratio, 24 h; inhibition, % at 21.8 µM; 0.49% of 360,000 active; AID 624304, 2012;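 active means interference check ratio from 0.5 to 1.5 plus GFP to RFP signal ratio inhibition reaching or exceeding a fixed threshold, cut at about 30% in these data, passing the limit was not always enough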
Starred values were filed as active, the others as inactive; . = not tested or not shown; ! = a repeat was not active.

SMILES | PREPL inhibitor | eLon inh | MT1-MMP act inh | hiPSC survival | Tb MetRS inh | SKN-1 block
COC(=O)C1=C(NC(=O)COc2ccc(Cl)cc2Cl)CCS1 | 17 | -16 | 0 | 0 | -1 | 3
O=C(c1ccccc1)c1ccccc1N/C=C/c1nnnn1-c1ccccc1 | 6 | -2 | -2 | 0 | 0 | 30
COc1ccc(C)cc1N(CC(=O)N1CCCCCC1)S(=O)(=O)c1ccc(C)cc1 | 0 | -2 | -4 | 1 | 0 | -1
C#CCOCCOCCOCCNc1nc(N2CCN(C(=O)CCCCCCCCCCNC(=O)[C@H](CO)n3cc(CCCCCN)nn3)CC2)nc(N2CCN(C(=O)CCCCCCCCCCNC(=O)[C@H](CCCN=C(N)N)n3cc(C[C@@H](C)CC)nn3)CC2)n1 | 64* | . | . | . | . | .
Cc1ccc(NC(=O)c2ccc(-n3cccn3)c([N+](=O)[O-])c2)cc1 | 5 | 4 | -6 | -2 | 0 | -1
Cc1nn(C)cc1CN1CCCC(C(=O)c2ccc(-c3ccccc3)c(F)c2)C1 (centres undefined) | -37 | -9 | 4 | -2 | -1 | -5
COC(=O)C1=C(C)NC(=O)/C1=C\N(C)C | 9 | 24 | -6 | 2 | -1 | 39*
N=C1C=CC(=C(c2ccc(N)cc2)c2ccc(N)cc2)C=C1 | . | -70 | 93 | -1 | -1 | 60*
CCOc1cc(CNc2cccc3ccccc23)cc(Br)c1OCC(=O)NC(C)(C)C | 57* | 6 | -14 | -3 | 0 | 3
Cc1cccc(N=Nc2c(O)[nH]c3ccc(Br)cc23)c1 | 3 | -11 | -7 | 2 | -1 | 20
CCCOC(=O)Oc1ccc2c(=O)c(Oc3cc(C)cc(C)c3)coc2c1 | 38 | -8 | -2 | 25* | 0 | 7
CCCNC(=O)CN1C(=O)NC(CCSC)C1=O (centres undefined) | -11 | -10 | -5 | 0 | 0 | 1
CCCCNC(=O)C1(C)CCCCN1C(=O)c1oc2ccccc2c1C (centres undefined) | . | -1 | 0 | -1 | 0 | 23
C(=Cc1c[nH]c2ccccc12)c1nccc2ccccc12 | . | 11 | -73 | -5 | 1 | 48*
COc1cc(CNC(C)(C)CO)cc(Br)c1OCc1ccc(Cl)cc1 | -26 | -3 | -16 | -3 | -1 | 55*
CCCc1c(C(=O)Nc2ccc(F)cc2C)cnn1-c1ccccc1 | -5 | 8 | -2 | -1 | 1 | 17
O=C(O)c1ccccc1-c1ncc(-c2ccccc2)o1 | -1 | -1 | 1 | 0 | 1 | -7
COc1ccc(-c2sc3ccccc3c2-c2cc(OC)ccc2C=O)cc1 | . | 1 | -4 | -1 | 0 | -1
Cc1sc2ncnc(N/N=C/c3ccc(O)cc3)c2c1C | 24 | -2 | 3 | 0 | 0 | 7
Cn1ccsc1=NC(=O)c1ccc(Cl)cc1 | 3 | 4 | -1 | 0 | -1 | 43*
O=C(Nc1cc(Cl)ccc1N1CCOCC1)c1ccc(Br)o1 | 3 | 0 | -4 | 0 | 0 | -5
CCOc1ccccc1NC(=O)C(NCC1CCCCC1)c1ccccc1 (centres undefined) | 1 | -6 | -9 | 0 | -1 | -1
O=[N+]([O-])c1ccc2nc(SCc3cn4cccnc4n3)[nH]c2c1 | 5 | -3 | 2 | 0 | 1 | -7
CC(=O)NS(=O)(=O)c1ccc(Nc2ccc([N+](=O)[O-])c3nonc23)cc1 | 1 | 8 | -45 | 0 | 3 | 35*
CCOc1ccccc1CNn1nnnc1N | -5 | -9 | 5 | 0 | -1 | 13
SMILES | PREPL inhibitor | eLon inh | MT1-MMP act inh | hiPSC survival | Tb MetRS inh | SKN-1 block
Cc1cc(C)c(OCC(=O)OC(C)C(=O)NCc2ccccc2)c(C)c1 (centres undefined) | . | 2 | 4 | 0 | 0 | -13
CCOC(=O)C1(C)/C(=N/Nc2ccc(Cl)cc2)C(=O)C(=O)N1c1ccccc1 (centres undefined) | 1 | 9 | 11 | 2 | -1 | 38*
O=C(/C=C/Nc1ccc(F)c(Cl)c1)c1ccco1 | -8 | -1 | -2 | -2 | -1 | 75*
CCOc1ccc(-c2nnc(-c3cccs3)o2)cc1OCC | -1 | -5 | 2 | -2 | 0 | 15
O=C(COC(=O)C12CC3CC(CC(O)(C3)C1)C2)Nc1cccc(Br)c1 | . | 12 | 1 | 1 | 0 | 38*
CCN1/C(=C/c2ccc3cc(C)ccc3[n+]2CC)Sc2cc(C)ccc21 | . | -147 | -23 | -5 | -1 | 56
Cn1cc([C@@H]2C[C@H]3CN(Cc4cccc(Cl)c4)C(=O)[C@]34CCCN24)c2ccccc21 | -27 | -15 | 35 | -2 | 0 | 35*
c1ccc2sc(SCc3ccc(-c4nnco4)cc3)nc2c1 | -14 | -2 | 2 | -3 | -1 | 54*
CC1CNCCN1S(=O)(=O)c1cccc2cnccc12 (centres undefined) | -40 | 3 | -15 | 20*! | -1 | -14
Cc1cccnc1C(NC(=O)C1CCN(Cc2ccc(Oc3ccccc3)cc2)CC1)c1ccc(F)cc1 (centres undefined) | . | -19 | -5 | -2 | 0 | -14
Fc1cccc(CSc2ccc(-c3ccco3)nn2)c1 | 2 | 5 | 0 | 0 | 0 | 49*
O=C(C=Cc1ccccc1)CC(c1ccccc1)N1CCOCC1 (centres undefined) | . | 0 | 5 | -3 | 0 | 83*
O=C1/C(=C/c2ccco2)CCc2ccccc21 | -3 | -7 | -4 | -2 | -1 | 65*
CCOC(=O)c1ccccc1NC(=O)Cc1ccccc1OC | -7 | 7 | -5 | -3 | 0 | 50*
Clc1ccc(Cc2nc(-c3cccnc3)no2)cc1 | 3 | -4 | 0 | 10 | 0 | 41*
O=C(/C=C/Nc1ccc(F)cc1F)c1ccco1 | 0 | -11 | 0 | -5 | -1 | 45*
CCOC(=O)C1=CCN(S(=O)(=O)c2ccccc2C)C1c1ccccc1 (centres undefined) | . | 2 | 1 | 4 | -2 | 10
N#Cc1cccnc1N1CCN(C(C(=O)NC2CCCC2)c2ccc(F)cc2)CC1 (centres undefined) | . | . | 1 | . | -1 | 12
CC(C)(C)NC(=O)C(c1ccc(C(F)(F)F)cc1)n1c(=O)c(-c2ccco2)nc2ccccc21 (centres undefined) | . | . | -11 | . | 0 | 7
